Experimental data pooled from the literature.
Compare with care: the assays were run in different laboratories.
Target: D(2) dopamine receptor (DRD2, Homo sapiens, UniProt P14416)

SMILES	read-out	mode	technique	cells	tested at	endpoint	value
C[C@H](C(=O)N[C@H]1COc2ccccc2[C@@H]1S(C)(=O)=O)c1ccc(F)cc1	cell-free assay	–	–	–	10 µM	inhibition	-3%
CC(C)Cn1cnc2c(N)nc3ccccc3c21	ligand displacement	–	radioligand	–	10 µM	inhibition	14%
CCc1ccc(OCC(=O)N2CCN(Cc3ccc4c(c3)OCO4)CC2)c(Br)c1	enzyme activity	inhibitor	–	–	10 µM	inhibition	23.1%
COc1ccc(N=Nc2ccc3[nH]cc(CCN(C)C)c3c2)cc1	ligand displacement	–	radioligand	–	10 µM	inhibition	< 50%
CN(CCN1CCC(OC(=O)Nc2ccccc2-c2ccccc2)CC1)C(=O)c1ccc(CN2CCC(C(N)=O)CC2)cc1	ligand displacement	–	radioligand	–	1 µM	inhibition	-8%
Cc1c(N2CCNCC2)nc2ccc(Br)cc2c1C(=O)NC[C@H](CCC(=O)O)c1ccccc1Cl	ligand displacement	–	–	–	10 µM	inhibition	2.75%
CCN(CC)CCCC[C@H](NC(=O)[C@H](CC(C)C)NC(=O)[C@H](C)NC(=O)[C@H](Cc1ccccc1)NC(=O)c1ccc(C(C)(C)C)cc1)C(=O)N[C@@H](CO)C(=O)OC	ligand displacement	–	radioligand	–	10 µM	inhibition	40%
CNc1nc2cc(OCCCCN3CCC(c4cccc(Cl)c4Cl)CC3)ccc2s1	β-arrestin recruitment	agonist	–	HTLA	–	Emax	< 20%
OC(c1ccc(F)cc1)C(F)(F)CCN1CCC(O)(c2ccc(Cl)cc2)CC1 (racemic)	ligand displacement	–	radioligand	–	10 µM	inhibition	> 50%
c1ccc(C2(N3CCCCC3)CCCCC2)cc1	enzyme activity	inhibitor	–	–	10 µM	inhibition	18.1%
COc1ccc(S(=O)(=O)N2CCCCC2)cc1C	ligand displacement	–	radioligand	–	10 µM	inhibition	< 30%
c1ccc(C(NCCNC(c2ccccc2)c2ccccc2)c2ccccc2)cc1	cell-free assay	–	–	–	10 µM	inhibition	31%
COCc1c(-c2cc3cc(C)cc(OC)c3s2)c2c(N)ncnn2c1CN1CCNC(=O)C1	ligand displacement	–	radioligand	–	10 µM	inhibition	19%
COc1ccc(C(=O)NCc2cc(C(C)C)no2)cc1OC1CCN(C)CC1	ligand displacement	–	radioligand	–	10 µM	inhibition	18%
N#CC1(c2ccccn2)CCN(Cc2cc(C(=O)O)c(=O)n3ccccc23)CC1	cell-free assay	–	–	–	10 µM	inhibition	-16.8%
Clc1ccc2c(C3CCN(CCc4c[nH]c5ccccc45)CC3)c[nH]c2c1	ligand displacement	–	radioligand	–	10 µM	inhibition	98%
